Test results: ChEMBL document CHEMBL4052817 (J Med Chem, 2017)
Calls of active or inactive are those of the source. The calls are words filed in the database; no cut-off is given here.

Key:
Rattus norvegicus [1] = test: AUC (infinity) in Wistar-Han rat assessed as (R)-3-(5-fluoro-1H-indol-3-yl)pyrrolidine-2,5-dione at 3 mg/kg, po; type: ADME, organism-based; design: dose 3 mg/kg, route oral, time infinity; conditions: in vivo
Cytochrome P450 2C9 [2] = biological target: T1, Cytochrome P450 2C9 (Homo sapiens, UniProt P11712); test: Time-dependent inhibition of CYP2C9 (unknown origin); type: ADME
T1 sequence (P11712 whole entry): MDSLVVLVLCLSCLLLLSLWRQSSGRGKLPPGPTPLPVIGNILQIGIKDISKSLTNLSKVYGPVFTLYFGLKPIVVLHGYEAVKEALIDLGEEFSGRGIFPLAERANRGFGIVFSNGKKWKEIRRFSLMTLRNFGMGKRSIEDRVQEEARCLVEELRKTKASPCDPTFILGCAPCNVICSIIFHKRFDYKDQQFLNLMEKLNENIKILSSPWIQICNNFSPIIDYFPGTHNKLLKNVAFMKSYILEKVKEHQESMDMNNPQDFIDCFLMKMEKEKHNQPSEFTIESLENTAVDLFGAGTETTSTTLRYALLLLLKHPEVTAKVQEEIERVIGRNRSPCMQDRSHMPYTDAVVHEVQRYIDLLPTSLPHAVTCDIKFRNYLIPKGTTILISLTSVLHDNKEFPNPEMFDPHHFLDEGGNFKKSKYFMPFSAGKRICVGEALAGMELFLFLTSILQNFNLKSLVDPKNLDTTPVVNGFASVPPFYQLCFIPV

Canis familiaris [3] = test: Volume of distribution at steady state in beagle dog assessed as (R)-3-(5-fluoro-1H-indol-3-yl)pyrrolidine-2,5-dione at 1 mg/kg, iv by LC-MS/MS method; type: ADME, organism-based, Canis lupus familiaris; conditions: in vivo
Cytochrome P450 2D6 [4] = biological target: T2, Cytochrome P450 2D6 (Homo sapiens, UniProt P10635); test: Time/NADPH-dependent inhibition of CYP2D6 (unknown origin); type: ADME
T2 sequence (P10635 whole entry): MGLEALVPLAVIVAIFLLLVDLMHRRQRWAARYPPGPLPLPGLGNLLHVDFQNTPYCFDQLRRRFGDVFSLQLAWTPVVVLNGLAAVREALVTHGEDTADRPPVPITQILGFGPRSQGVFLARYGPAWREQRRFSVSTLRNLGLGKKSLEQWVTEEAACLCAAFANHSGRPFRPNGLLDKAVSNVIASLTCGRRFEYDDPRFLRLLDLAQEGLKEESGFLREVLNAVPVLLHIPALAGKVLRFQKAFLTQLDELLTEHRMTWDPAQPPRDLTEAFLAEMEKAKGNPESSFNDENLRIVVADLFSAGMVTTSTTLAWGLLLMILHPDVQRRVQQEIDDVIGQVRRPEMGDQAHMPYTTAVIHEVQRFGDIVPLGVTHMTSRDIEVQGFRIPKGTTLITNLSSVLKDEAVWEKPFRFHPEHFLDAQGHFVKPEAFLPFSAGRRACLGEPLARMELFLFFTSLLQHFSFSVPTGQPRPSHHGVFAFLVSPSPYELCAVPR

[5] = biological target: Indoleamine 2,3-dioxygenase 2 (Homo sapiens) (UniProt Q6ZQW0); test: Inhibition of human recombinant IDO-2 up to 200 uM using tryptophan as substrate after 22 mins by LC-MS/MS method
Indoleamine 2,3-dioxygenase 2 (Homo sapiens), sequence (Q6ZQW0 whole entry): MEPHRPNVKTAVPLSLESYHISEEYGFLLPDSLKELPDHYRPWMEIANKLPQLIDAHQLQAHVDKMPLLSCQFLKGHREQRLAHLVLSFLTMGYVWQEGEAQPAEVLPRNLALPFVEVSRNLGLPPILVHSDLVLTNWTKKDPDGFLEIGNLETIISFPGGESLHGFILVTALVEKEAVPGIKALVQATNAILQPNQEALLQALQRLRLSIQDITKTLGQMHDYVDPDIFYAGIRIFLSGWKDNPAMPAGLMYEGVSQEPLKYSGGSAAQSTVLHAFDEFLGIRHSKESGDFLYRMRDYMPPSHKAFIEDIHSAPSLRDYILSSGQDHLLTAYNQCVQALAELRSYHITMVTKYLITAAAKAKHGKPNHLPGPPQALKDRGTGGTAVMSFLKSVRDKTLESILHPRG
Procedure, shortened: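 Human IDO2 at 250 nM with inhibitor in duplicate, room temperature, in Mg/Ca-free PBS with 20 mM ascorbate, 10 μM methylene blue, 800 nM catalase, 15 μM tryptophan; HCl stop after 22 min; kynurenine quantified by RapidFire SPE-MS/MS; two replicates, geometric means.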

CT26 [6] = test: Antitumor activity against mouse CT26 tumor model administered as monotherapy; type: functional
B16-F10 = test: Antitumor activity against mouse B16/F10 tumor model administered as monotherapy; type: functional
Cytochrome P450 1A2 [7] = biological target: T3, Cytochrome P450 1A2 (Homo sapiens, UniProt P05177); test: Time-dependent inhibition of CYP1A2 (unknown origin); type: ADME
T3 sequence (P05177 whole entry): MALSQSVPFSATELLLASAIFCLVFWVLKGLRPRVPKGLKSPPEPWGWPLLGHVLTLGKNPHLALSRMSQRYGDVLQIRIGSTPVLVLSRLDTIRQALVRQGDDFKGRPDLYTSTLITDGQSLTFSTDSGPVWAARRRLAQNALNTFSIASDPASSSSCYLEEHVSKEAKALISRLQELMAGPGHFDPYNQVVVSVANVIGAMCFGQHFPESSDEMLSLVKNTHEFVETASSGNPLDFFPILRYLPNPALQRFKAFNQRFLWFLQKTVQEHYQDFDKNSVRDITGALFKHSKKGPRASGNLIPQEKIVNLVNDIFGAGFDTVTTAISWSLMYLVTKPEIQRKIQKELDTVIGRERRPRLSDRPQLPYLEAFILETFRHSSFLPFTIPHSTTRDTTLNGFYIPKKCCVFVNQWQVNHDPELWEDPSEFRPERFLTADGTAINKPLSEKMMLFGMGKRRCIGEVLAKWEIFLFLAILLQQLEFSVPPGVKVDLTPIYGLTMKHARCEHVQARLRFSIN

[8] = Drug metabolism in dog hepatocytes assessed as oxidation; type: ADME, cell-based, Canis lupus familiaris, Hepatocyte
[9] = Intrinsic apparent clearance in rat hepatocytes assessed per million cells; type: ADME, cell-based, Hepatocyte
Mus musculus [10] = test: In vivo inhibition of human IDO-1 expressed in non-tumor-bearing mouse assessed as reduction in plasma L-kynurenine levels at >= 200 mg/kg after 1 hr relative to control; type: functional
[11] = Drug metabolism in human hepatocytes assessed as hydrolysis; type: ADME, cell-based, Hepatocyte
Mus musculus [12] = test: Half life in CD-1 mouse assessed as (R)-3-(5-fluoro-1H-indol-3-yl)pyrrolidine-2,5-dione at 1 mg/kg, iv by LC-MS/MS method; type: ADME, organism-based; conditions: in vivo
Procedure, shortened: (§1)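 Racemate given as a single 1 mg/kg IV dose to male CD-1 mice, Wistar-Han rats or beagle dogs (n=3 per species). Plasma levels of the (R)-enantiomer measured by chiral LC-MS/MS. Mean AUCinf, CLp, Vss and t1/2 reported.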

Panc02 = test: Antitumor activity against mouse Pan02 tumor model administered as monotherapy; type: functional
Rattus norvegicus [13] = test: Tmax in Wistar-Han rat assessed as (R)-3-(5-fluoro-1H-indol-3-yl)pyrrolidine-2,5-dione at 3 mg/kg, po; type: ADME, organism-based; conditions: in vivo
Canis familiaris [14] = test: AUC (infinity) in beagle dog assessed as (R)-3-(5-fluoro-1H-indol-3-yl)pyrrolidine-2,5-dione at 1 mg/kg, iv by LC-MS/MS method; type: ADME, organism-based, Canis lupus familiaris; design: dose 1 mg/kg, route intravenous, time infinity; conditions: in vivo; procedure, shortened: as §1
[15] = biological target: Voltage-gated inwardly rectifying potassium channel KCNH2 (Homo sapiens, UniProt Q12809); test: Inhibition of human ERG up to 300 uM relative to control
Voltage-gated inwardly rectifying potassium channel KCNH2, sequence (Q12809 whole entry): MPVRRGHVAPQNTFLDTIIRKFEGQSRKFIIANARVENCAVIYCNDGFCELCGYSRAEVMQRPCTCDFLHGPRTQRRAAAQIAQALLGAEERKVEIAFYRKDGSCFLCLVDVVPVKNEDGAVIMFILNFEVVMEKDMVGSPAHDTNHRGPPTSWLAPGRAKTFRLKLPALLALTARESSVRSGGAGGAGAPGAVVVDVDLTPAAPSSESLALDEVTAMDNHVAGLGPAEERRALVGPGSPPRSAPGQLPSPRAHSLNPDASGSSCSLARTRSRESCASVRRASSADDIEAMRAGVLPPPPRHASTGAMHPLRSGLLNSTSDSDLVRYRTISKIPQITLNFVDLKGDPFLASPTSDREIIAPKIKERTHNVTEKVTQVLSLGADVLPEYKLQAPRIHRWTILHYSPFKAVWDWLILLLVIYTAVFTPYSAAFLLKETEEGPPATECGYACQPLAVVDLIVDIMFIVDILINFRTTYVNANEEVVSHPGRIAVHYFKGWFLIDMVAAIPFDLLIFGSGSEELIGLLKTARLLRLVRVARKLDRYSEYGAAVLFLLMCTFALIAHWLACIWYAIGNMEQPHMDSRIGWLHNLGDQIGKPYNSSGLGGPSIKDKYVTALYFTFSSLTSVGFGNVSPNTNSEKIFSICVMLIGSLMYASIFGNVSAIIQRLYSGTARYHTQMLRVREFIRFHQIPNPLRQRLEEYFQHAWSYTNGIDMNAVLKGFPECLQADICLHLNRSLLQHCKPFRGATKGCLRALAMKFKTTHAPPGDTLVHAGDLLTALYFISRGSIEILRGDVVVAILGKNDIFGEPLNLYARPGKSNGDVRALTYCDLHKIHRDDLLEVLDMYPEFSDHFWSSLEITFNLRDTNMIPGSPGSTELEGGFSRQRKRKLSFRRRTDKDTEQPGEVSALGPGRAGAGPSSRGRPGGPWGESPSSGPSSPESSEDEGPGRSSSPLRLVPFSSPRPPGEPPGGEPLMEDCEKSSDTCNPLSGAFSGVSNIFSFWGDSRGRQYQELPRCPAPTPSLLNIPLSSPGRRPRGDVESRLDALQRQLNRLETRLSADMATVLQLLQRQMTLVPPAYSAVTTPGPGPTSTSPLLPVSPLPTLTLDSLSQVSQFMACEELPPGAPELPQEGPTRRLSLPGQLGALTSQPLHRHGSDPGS

Cytochrome P450 2C19 [16] = biological target: T4, Cytochrome P450 2C19 (Homo sapiens, UniProt P33261); test: Time-dependent inhibition of CYP2C19 (unknown origin); type: ADME
T4 sequence (P33261 whole entry): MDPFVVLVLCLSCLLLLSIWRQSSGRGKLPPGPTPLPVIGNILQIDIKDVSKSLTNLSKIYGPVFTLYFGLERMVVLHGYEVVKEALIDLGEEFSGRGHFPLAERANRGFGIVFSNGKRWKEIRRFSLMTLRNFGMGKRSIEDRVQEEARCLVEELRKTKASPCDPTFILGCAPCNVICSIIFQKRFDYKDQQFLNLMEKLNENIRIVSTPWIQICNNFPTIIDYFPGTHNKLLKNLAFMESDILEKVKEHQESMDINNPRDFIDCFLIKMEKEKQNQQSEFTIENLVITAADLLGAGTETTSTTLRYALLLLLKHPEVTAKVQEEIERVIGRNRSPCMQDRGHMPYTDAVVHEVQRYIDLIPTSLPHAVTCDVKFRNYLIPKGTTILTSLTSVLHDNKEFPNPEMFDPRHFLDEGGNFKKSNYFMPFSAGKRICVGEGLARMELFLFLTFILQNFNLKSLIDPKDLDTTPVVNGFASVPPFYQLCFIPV

Canis familiaris [17] = test: Half life in beagle dog assessed as (R)-3-(5-fluoro-1H-indol-3-yl)pyrrolidine-2,5-dione at 3 mg/kg, po; type: ADME, organism-based, Canis lupus familiaris; conditions: in vivo
Cytochrome P450 2D6 [18] = biological target: T2, Cytochrome P450 2D6; test: Time-dependent inhibition of CYP2D6 (unknown origin); type: ADME
[19] = Drug excretion in dog urine assessed as (R)-3-(5-fluoro-1H-indol-3-yl)pyrrolidine-2,5-dione; type: ADME, Canis lupus familiaris; conditions: in vivo
Procedure, shortened: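 Racemate dosed to rats (urine and bile collected) and to dogs (urine collected). The percentage of the dose excreted as unchanged (R)-enantiomer was measured.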

Cytochrome P450 2C9 [20] = biological target: T1, Cytochrome P450 2C9; test: Inhibition of CYP2C9 (unknown origin); type: ADME
[21] = Drug metabolism in human hepatocytes assessed as oxidation; type: ADME, cell-based, Hepatocyte
Canis familiaris [22] = test: AUC (infinity) in beagle dog assessed as (R)-3-(5-fluoro-1H-indol-3-yl)pyrrolidine-2,5-dione at 3 mg/kg, po; type: ADME, organism-based, Canis lupus familiaris; design: dose 3 mg/kg, route oral, time infinity; conditions: in vivo
CT26 [23] = test: Antitumor activity against mouse CT26 tumor model administered as […] co-treated with anti-PDL1 mAb; type: functional
Rattus norvegicus [24] = test: Volume of distribution at steady state in Wistar-Han rat assessed as (R)-3-(5-fluoro-1H-indol-3-yl)pyrrolidine-2,5-dione at 1 mg/kg, iv by LC-MS/MS method; type: ADME, organism-based; conditions: in vivo
4T1 = test: Antitumor activity against mouse 4T1 tumor model administered as monotherapy; type: functional
[25] = biological target: Broad substrate specificity ATP-binding cassette transporter ABCG2 (Homo sapiens, UniProt Q9UNQ0); test: Inhibition of BCRP (unknown origin) transfected in MDCK cells assessed as decrease in pitavastatin transport; type: cell-based
Broad substrate specificity ATP-binding cassette transporter ABCG2, sequence (Q9UNQ0 whole entry): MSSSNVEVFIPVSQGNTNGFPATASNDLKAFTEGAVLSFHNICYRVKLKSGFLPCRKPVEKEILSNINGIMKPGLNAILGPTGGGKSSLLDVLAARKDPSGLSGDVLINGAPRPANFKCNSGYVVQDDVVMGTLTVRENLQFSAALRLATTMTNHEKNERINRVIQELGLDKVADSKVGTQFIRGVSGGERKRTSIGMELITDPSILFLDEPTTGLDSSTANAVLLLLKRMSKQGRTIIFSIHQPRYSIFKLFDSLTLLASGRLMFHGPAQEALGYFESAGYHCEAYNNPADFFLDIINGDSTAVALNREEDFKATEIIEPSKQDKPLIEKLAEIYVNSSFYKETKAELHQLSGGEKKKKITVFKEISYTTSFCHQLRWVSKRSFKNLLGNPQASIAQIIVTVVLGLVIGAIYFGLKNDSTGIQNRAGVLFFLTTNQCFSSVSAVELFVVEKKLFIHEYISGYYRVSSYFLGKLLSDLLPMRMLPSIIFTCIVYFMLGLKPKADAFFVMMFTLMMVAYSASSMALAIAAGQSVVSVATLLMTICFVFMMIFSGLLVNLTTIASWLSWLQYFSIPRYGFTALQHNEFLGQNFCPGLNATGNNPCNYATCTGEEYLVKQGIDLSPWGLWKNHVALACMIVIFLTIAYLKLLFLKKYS

Cytochrome P450 1A2 [26] = biological target: T3, Cytochrome P450 1A2; test: Inhibition of CYP1A2 (unknown origin); type: ADME
Mus musculus [27] = test: Cmax in CD-1 mouse assessed as (R)-3-(5-fluoro-1H-indol-3-yl)pyrrolidine-2,5-dione at 3 mg/kg, po; type: ADME, organism-based; design: dose 3 mg/kg, route oral; conditions: in vivo
Cytochrome P450 2C19 [28] = biological target: T4, Cytochrome P450 2C19; test: Time/NADPH-dependent inhibition of CYP2C19 (unknown origin); type: ADME

AUC (Rattus norvegicus [1]): 6940 ng·h/mL | TDI (Cytochrome P450 2C9 [2]): Not Active | Vdss (Canis familiaris [3]): 0.957 L/kg | inhibition (INH) (Cytochrome P450 2D6 [4]): Not Active | inhibition [5]: inactive | TDI (Cytochrome P450 1A2 [7]): Not Active | Drug metabolism [8]: Metabolite_Detected | CLH(app) [9]: 2.3 µL/min | Drug metabolism [11]: Metabolite_Detected | t1/2 (Mus musculus [12]): 2.5 h | Tmax (Rattus norvegicus [13]): 1.3 h | AUC (Canis familiaris [14]): 423 ng·h/mL | TDI (Cytochrome P450 2C19 [16]): Not Active | t1/2 (Canis familiaris [17]): 0.84 h | TDI (Cytochrome P450 2D6 [18]): Not Active | Drug excretion [19]: < 1 %ID | IC50 (Cytochrome P450 2C9 [20]): > 100 µM | Drug metabolism [21]: Metabolite_Detected | AUC (Canis familiaris [22]): 237 ng·h/mL | Vdss (Rattus norvegicus [24]): 0.639 L/kg | IC50 [25]: 65.4 µM | IC50 (Cytochrome P450 1A2 [26]): > 100 µM | Cmax (Mus musculus [27]): 538 ng/mL | inhibition (INH) (Cytochrome P450 2C19 [28]): Not Active
Compound: O=C1CC(c2c[nH]c3ccc(F)cc23)C(=O)N1 (stereo unspecified) [PF-06840003]
Activity (CT26 [6]): Active | Activity (B16-F10): Active | inhibition (INH) (Mus musculus [10]): >=54% | Activity (Panc02): Active | inhibition (INH) [15]: < 50% | Activity (CT26 [23]): Active | Activity (4T1): Active
